Reference: ChEMBL document CHEMBL1142706, “Synthesis and evaluation of (pyridylmethylene)tetrahydronaphthalenes/-indanes and structurally modified derivatives: potent and selective inhibitors of aldosterone synthase” (J Med Chem, 2005)

How the values were obtained:
Aromatase = target: T1, Aromatase (Homo sapiens, UniProt P11511); test: In vitro inhibitory concentration against human placental CYP19 incubated with 500 nM of substrate androstenedione in presence of the compound
T1 sequence (P11511 whole entry): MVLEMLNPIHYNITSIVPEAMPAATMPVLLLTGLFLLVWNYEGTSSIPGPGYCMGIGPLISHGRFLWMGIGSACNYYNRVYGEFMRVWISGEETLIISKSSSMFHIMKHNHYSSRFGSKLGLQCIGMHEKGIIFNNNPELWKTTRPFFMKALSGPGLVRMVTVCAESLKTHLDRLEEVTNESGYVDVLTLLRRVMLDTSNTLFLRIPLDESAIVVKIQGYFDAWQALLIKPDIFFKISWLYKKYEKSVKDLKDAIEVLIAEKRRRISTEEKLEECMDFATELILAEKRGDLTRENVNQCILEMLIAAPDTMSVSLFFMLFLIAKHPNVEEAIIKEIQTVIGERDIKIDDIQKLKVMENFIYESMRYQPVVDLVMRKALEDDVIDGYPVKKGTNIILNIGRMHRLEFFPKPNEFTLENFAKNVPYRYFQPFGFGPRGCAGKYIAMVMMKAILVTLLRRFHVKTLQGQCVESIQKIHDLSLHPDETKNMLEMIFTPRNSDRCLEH

[1] = target: T2, Cytochrome P450 11B2, mitochondrial (Homo sapiens, UniProt P19099); test: In vitro inhibitory concentration against human CYP11B2 expressed in V79MZh hamster fibroblasts incubated with 100 nM of substrate deoxy-corticosterone in presence of the compound
T2 sequence (P19099 whole entry): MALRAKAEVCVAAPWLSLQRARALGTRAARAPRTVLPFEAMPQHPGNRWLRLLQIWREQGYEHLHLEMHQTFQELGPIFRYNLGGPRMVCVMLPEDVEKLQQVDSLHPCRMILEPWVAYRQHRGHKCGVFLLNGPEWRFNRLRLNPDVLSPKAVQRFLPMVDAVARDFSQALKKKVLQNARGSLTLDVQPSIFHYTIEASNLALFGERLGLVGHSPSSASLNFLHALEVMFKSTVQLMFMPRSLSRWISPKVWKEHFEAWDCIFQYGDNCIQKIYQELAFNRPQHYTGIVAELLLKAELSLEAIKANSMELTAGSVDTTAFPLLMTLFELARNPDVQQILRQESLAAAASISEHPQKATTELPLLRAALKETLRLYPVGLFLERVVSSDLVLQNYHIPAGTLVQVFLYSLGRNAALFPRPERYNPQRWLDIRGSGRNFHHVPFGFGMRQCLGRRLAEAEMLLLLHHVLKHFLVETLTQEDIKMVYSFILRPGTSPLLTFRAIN
In short: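 Intact V79 MZh hamster fibroblasts expressing human CYP11B1 or CYP11B2, incubated with [4-14C]-11-deoxycorticosterone (100 nM) and inhibitor at no fewer than three concentrations to give IC50. Stopped with ethyl acetate, shaken, centrifuged (10 000g, 2 min); steroids in organic phase analysed by HPTLC/phosphoimager. Mean of four determinations, standard deviation less than 5%.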

[2] = target: T2, Cytochrome P450 11B2, mitochondrial; test: In vitro inhibition of human CYP11B2 expressed in Schizosaccharomyces pombe incubated with 100 nM of substrate deoxy-corticosterone in presence of 500 nM of compound
Homo sapiens = organism: Homo sapiens; test: In vitro IC50 ratio against human CYP11B1 to that of human CYP11B2
In short: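 IC50 ratio from V79 MZh hamster fibroblasts expressing human CYP11B1 or CYP11B2, each incubated with [4-14C]-11-deoxycorticosterone (100 nM) and inhibitor at no fewer than three concentrations; steroids extracted into ethyl acetate and quantified by HPTLC with phosphoimaging.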

CYP17 = target: T3, CYP17 (Homo sapiens, UniProt P05093); test: In vitro inhibition of human CYP17 expressed in Escherichia coli incubated with 2.5 uM of substrate progesterone in presence of 2.5 uM of compound; details: probe progesterone
T3 sequence (P05093 whole entry): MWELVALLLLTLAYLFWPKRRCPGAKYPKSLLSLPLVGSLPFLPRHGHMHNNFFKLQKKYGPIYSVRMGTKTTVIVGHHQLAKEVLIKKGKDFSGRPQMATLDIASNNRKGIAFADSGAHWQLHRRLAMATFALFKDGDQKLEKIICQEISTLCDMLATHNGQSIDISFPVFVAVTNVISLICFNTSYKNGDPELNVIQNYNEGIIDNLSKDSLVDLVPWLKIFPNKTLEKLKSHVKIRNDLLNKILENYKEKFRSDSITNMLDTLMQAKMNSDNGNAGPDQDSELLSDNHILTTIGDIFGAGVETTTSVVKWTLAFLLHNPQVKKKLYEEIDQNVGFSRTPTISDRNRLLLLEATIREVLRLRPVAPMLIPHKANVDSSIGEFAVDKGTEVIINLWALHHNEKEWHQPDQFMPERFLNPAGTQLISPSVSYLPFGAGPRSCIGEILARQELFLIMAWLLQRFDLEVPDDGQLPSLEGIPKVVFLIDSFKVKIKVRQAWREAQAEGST

[3] = target: T4, Cytochrome P450 11B1, mitochondrial (Homo sapiens, UniProt P15538); test: In vitro inhibitory concentration against human CYP11B1 expressed in V79 MZh hamster fibroblasts incubated with 100 nM of substrate deoxy-corticosterone in presence of the compound
T4 sequence (P15538 whole entry): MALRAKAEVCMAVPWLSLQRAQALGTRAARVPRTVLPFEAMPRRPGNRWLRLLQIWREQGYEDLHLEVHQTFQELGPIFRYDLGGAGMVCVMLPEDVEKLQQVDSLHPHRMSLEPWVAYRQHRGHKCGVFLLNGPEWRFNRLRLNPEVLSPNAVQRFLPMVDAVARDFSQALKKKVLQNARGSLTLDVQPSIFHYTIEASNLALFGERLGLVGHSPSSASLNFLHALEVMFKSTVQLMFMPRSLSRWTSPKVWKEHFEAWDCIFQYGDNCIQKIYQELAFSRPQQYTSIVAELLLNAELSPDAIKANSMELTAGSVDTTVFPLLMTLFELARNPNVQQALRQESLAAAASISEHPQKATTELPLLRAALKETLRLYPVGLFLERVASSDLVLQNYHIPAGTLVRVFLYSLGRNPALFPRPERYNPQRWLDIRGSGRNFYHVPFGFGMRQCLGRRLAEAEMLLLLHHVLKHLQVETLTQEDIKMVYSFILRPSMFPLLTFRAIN

| Structure (SMILES) | IC50 (Aromatase) | IC50 [1] | inhibition at 0.5 µM [2] | Selectivity ratio (Homo sapiens) | inhibition at 2.5 µM (CYP17) | IC50 [3] |
| --- | --- | --- | --- | --- | --- | --- |
| Cc1ccc2c(c1)/C(=C\c1ccncc1)CC2 | 1710 nM | 8 nM | 46% | – | – | – |
| C(=C(c1ccccc1)c1ccccc1)c1ccncc1 | 100 nM | 22 nM | 32% | – | – | – |
| C(=C1\CCCc2ccccc21)/c1cccnc1 | – | – | – | 10.1 | 24% | – |
| COc1ccc2c(c1)CCC/C2=C\c1cccnc1 | – | – | – | 15.8 | 20% | – |
| COc1ccc2c(c1)CC/C2=C\c1cncs1 | 4330 nM | 17 nM | 18% | – | – | – |
| CCOc1ccc2c(c1)CC/C2=C\c1cccnc1 | – | – | – | 30 | 13% | – |
| COc1ccc2c(c1)CC/C2=C/c1ccncc1 | – | 55 nM | 13% | – | – | – |
| COc1ccc2c(c1)CC/C2=C/c1cncs1 | 4830 nM | 5 nM | 17% | – | – | – |
| Clc1cccc2c1CC/C2=C/c1cccnc1 | – | 31 nM | – | 21.1 | 32% | – |
| Fc1ccc2c(c1)CC/C2=C/c1cccnc1 | – | 11 nM | – | 11.4 | 16% | – |
| Cc1cccc2c1CC/C2=C/c1cccnc1 | 12600 nM | – | 12% | – | 16% | – |
| Clc1ccc2c(c1)CC/C2=C\c1ccncc1 | – | 1520 nM | – | – | – | 1520 nM |
| Fc1ccc2c(c1)CC/C2=C\c1cccnc1 | – | 7 nM | – | 44.4 | 17% | – |
| Brc1ccc2c(c1)CC/C2=C/c1cccnc1 | – | – | – | 1.9 | 24% | – |
| COc1cc2c(cc1OC)/C(=C/c1cccnc1)CCC2 | 980 nM | – | 5% | – | 6% | – |
| Cc1ccc2c(c1)/C(=C/c1ccncc1)CC2 | 1280 nM | 4 nM | 41% | – | – | – |
| Fc1ccc2c(c1)CC/C2=C/c1cccc2ncccc12 | > 36000 nM | 31 nM | 0% | – | – | – |
| COc1ccc2c(c1)CC/C2=C/c1cccnc1 | – | 26 nM | – | 30.4 | 49% | – |
| COc1ccc2c(c1)/C(=C/c1ccncc1)CC2 | – | 3 nM | 26% | – | – | – |
| Clc1ccc2c(c1)CC/C2=C/c1ccncc1 | 1990 nM | 301 nM | 37% | – | – | – |
| Clc1ccc2c(c1)CC/C2=C\c1cccnc1 | – | – | – | 56.6 | 26% | – |
| COc1cc2c(cc1OC)/C(=C/c1ccncc1)CCC2 | 90 nM | 11 nM | 29% | – | – | – |
| Cc1ccc2c(c1)/C(=C\c1cccnc1)CC2 | 4600 nM | – | 43% | – | 2% | – |
| C(=C1/CCc2cc(OCc3ccccc3)ccc21)/c1cccnc1 | > 36000 nM | – | 0% | – | 1% | – |
| C(=C1/CCCc2ccccc21)/c1cccnc1 | – | 22 nM | – | 32.5 | 9% | – |
| COc1cccc2c1/C(=C/c1cccnc1)CC2 | – | – | – | 35.4 | 5% | – |

| Structure (SMILES) | IC50 (Aromatase) | IC50 [1] | inhibition at 0.5 µM [2] | Selectivity ratio (Homo sapiens) | inhibition at 2.5 µM (CYP17) | IC50 [3] |
| --- | --- | --- | --- | --- | --- | --- |
| C(=C1/CCc2ccccc21)/c1ccncc1 | – | 8 nM | – | – | – | – |
| Clc1ccc2c(c1)CC/C2=C/c1cccnc1 | – | – | – | 3.7 | 28% | – |
| COc1ccc2c(c1)CCC/C2=C/c1ccncc1 | 1010 nM | 56 nM | 36% | – | – | – |
| C(=C1c2ccccc2-c2ccccc21)c1ccncc1 | 2740 nM | 5 nM | 6% | – | – | – |
| Fc1ccc2c(c1)CC/C2=C\c1ccnc2ccccc12 | > 36000 nM | 20 nM | 0% | – | – | – |
| COc1ccc2c(c1)CC/C2=C\c1ccncc1 | – | 59 nM | 11% | – | – | – |
| CC1C/C(=C\c2cccnc2)c2ccccc21 (configuration not stated) | 3680 nM | – | 47% | – | – | – |
| Cc1ccc2c(c1)/C(=C/c1cccnc1)CC2 | 3930 nM | – | 27% | – | 3% | – |
| N#Cc1ccc(C2CCCc3cncn32)cc1 (configuration not stated) [FADROZOLE] | – | – | – | – | 5% | – |
| Cc1cccc2c1CC/C2=C\c1cccnc1 | – | – | – | 7.1 | 40% | – |
| C(=C1/CC(c2ccccc2)c2ccccc21)/c1cccnc1 (configuration not stated) | 4060 nM | 3 nM | 0% | – | – | – |
| CCOc1ccc2c(c1)CC/C2=C/c1cccnc1 | – | – | – | 10.9 | 6% | – |
| COc1ccc2c(c1)/C(=C\c1ccncc1)CC2 | – | 26 nM | 24% | – | – | – |
| COc1ccc2c(c1)CCC/C2=C/c1cccnc1 | – | – | – | 0.2 | 17% | – |
| Brc1ccc2c(c1)CC/C2=C\c1cccnc1 | – | – | – | 52.4 | 16% | – |
| COc1ccc2c(c1)/C(=C/c1cccnc1)CC2 | 6360 nM | – | 29% | – | 5% | – |
| Fc1cccc2c1CC/C2=C/c1cccnc1 | 180 nM | – | 40% | – | 53% | – |
| Fc1ccc2c(c1)CC/C2=C/c1cncnc1 | 790 nM | – | 14% | – | – | – |
| COc1ccc2c(c1)CC/C2=C\c1cccnc1 | – | – | – | 42.6 | 36% | – |
| Fc1ccc2c(c1)CC/C2=C/c1ccnc2ccccc12 | > 36000 nM | 14 nM | 0% | – | – | – |
| Fc1cccc2c1CC/C2=C\c1cccnc1 | – | – | – | 36.9 | 42% | – |
| C(=C1c2ccccc2-c2ccccc21)c1cccnc1 | 4810 nM | 6 nM | 0% | – | – | – |
| Fc1ccc2c(c1)CC/C2=C\c1cccc2ncccc12 | > 36000 nM | 14 nM | 0% | – | – | – |
| COc1ccc2c(c1)CCC/C2=C\c1ccncc1 | 800 nM | 22 nM | 31% | – | – | – |
| Clc1cccc2c1CC/C2=C\c1cccnc1 | – | 9 nM | – | 33.8 | 14% | – |
| C(=C(c1ccccc1)c1ccccc1)c1cccnc1 | 3630 nM | 9 nM | 5% | – | – | – |
